Screening results: PubChem BioAssay, several laboratories
DAGLB inh: DAGLB lipase inhibitors, primary screen, biochemical, fluorescence, HTS; Diacylglycerol lipase-beta (Homo sapiens), Q8NCG7; HEK293T DAGLB membrane lysate, EnzChek fluorogenic substrate; inhibition, % at 5.17 µM; 340,000 tested, 0.059% active; in the data active = inhibition above about 34%;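 note: 0% = enzyme with vehicle and 100% = wells lacking enzyme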
Target sequence (Q8NCG7 whole entry, looked up): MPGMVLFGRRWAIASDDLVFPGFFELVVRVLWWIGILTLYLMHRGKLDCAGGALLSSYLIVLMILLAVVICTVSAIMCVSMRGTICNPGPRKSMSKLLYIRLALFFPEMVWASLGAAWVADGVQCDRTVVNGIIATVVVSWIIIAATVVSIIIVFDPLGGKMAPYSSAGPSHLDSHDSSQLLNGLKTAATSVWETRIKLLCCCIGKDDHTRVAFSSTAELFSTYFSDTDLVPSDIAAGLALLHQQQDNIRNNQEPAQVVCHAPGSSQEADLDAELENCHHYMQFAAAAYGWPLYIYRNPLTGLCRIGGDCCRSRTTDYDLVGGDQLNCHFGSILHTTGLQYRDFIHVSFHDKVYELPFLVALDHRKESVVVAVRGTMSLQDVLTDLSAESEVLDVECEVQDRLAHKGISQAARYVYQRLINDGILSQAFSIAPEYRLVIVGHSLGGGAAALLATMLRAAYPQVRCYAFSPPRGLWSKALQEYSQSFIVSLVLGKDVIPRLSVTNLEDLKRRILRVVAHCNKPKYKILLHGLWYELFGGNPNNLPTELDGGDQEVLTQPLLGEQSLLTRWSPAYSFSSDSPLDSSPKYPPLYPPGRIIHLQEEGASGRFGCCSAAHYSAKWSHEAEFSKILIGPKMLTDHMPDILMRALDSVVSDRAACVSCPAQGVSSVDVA
ANO1 activ: TMEM16A chloride channel activators or potentiators, primary screen, cell-based, HTS; Anoctamin-1 (Mus musculus), Q8BHY3; HEK293 TMEM16A/YFP-H148Q/I152L, iodide quench fluorescence; stronger effect = lower value; B-score at 10 µM; 340,000 tested, 0.3% active;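 active = fluorescence-ratio B-score plate-corrected deviation score at least 3 library SD below zero, with starting fluorescence score within 5 deviations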;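 note: channel opened by trigger with iodide after compound preincubation; score built on the fluorescence ratio of max minus min over baseline; more negative score means more quench and so TMEM16A activation or potentiation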
MT1-MMP act inh: blockers of MT1-MMP proenzyme processing, primary screen, HT1080 RFP-PRO-GFP cells, GFP/RFP fluorescence. GFP/RFP ratio change, % at 20 µM. 360,000 tested, 0.061% active. GFP/RFP ratio fluorescence, overnight; percent of plate control window, DMSO zero. Matrix metalloproteinase-14 (Homo sapiens), P50281. AID 651647, 2012;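 active = GFP/RFP ratio change of at least 30% with cell ATP level not reduced by more than half and red fluorescence within 50% of control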
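Test system: HT1080 RFP-PRO-GFP cells; Benchmarks: DMSO and RFP-L50D-GFP cell wells; Timing: cells overnight before dosing, compound overnight, 37 °C, 5% CO2; Compound: one 20 µM compound dose with 1% DMSO; Read-out: GFP/RFP fluorescence ratio.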
TMEM16A inh: TMEM16A chloride channel inhibitors, primary screen, cell-based, HTS; Anoctamin-1 (Mus musculus), Q8BHY3; HEK293 TMEM16A/YFP iodide influx fluorescence, ionomycin; normalized B-score (activity score, 25-100; higher = stronger inhibition) at 10 µM; 310,000 tested, 1.2% active; AID 588511, 2011;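 active = ratio plate-corrected score three or more library SD toward inhibition, starting fluorescence score within five deviations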;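 note: score derived from kinetic fluorescence span divided by baseline fluorescence per well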
TMEM16A reconf: TMEM16A chloride channel inhibitors, confirmation, cell-based, re-confirmation; shares compounds with TMEM16A inh; HEK293 TMEM16A/YFP-H148Q, iodide quench fluorescence; ionomycin added to raise cell calcium; inhibition, % at 10 µM; 2,300 tested, 39% active; AID 652189, 2013;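 active = mean duplicate percent inhibition, scaled so buffer wells are 0 and the reference blocker 100, over three buffer SD above buffer mean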
TMEM16A Ca cntr: calcium mobilization in TMEM16A/YFP HEK293 cells, confirmation, counter-screen for TMEM16A inhibitor project; shares compounds with TMEM16A inh; Fluo4 calcium mobilization; calcium response (% of ionomycin), % at 10 µM; 2,300 tested, 2% active; AID 652231, 2013;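 active = duplicate-averaged calcium signal over 20% of the ionomycin maximum, relative to buffer baseline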;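 note: each well's signal is peak minus trough fluorescence divided by its pre-addition baseline; 0% = buffer wells and 100% = ionomycin wells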
Parental YFP cnt: iodide YFP quench changes in parental YFP-HEK293, counter-screen for TMEM16A inhibitor project, cell-based | shares compounds with TMEM16A inh | ionomycin | YFP ratio F(max-min)/F0 at 10 µM | 2,300 tested, under 10 active | AID 652233, 2013;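 active = yellow fluorescent protein signal ratio exceeding the buffer control mean by over 5 SD of those controls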;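 note: ratio is mean of duplicate wells from kinetic YFP trace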
ClC-1 inh: ClC-1 chloride channel inhibition, selectivity assay for TMEM16A inhibitor project, cell-based, voltage-dependent ClC-1 | ratio percent, % at 10 µM | CHO ClC-1-YFP, iodide influx fluorescence quench; iodide control reads 0, buffer control 100 | 2,300 tested, under 10 active | AID 652236, 2013 | shares compounds with TMEM16A inh;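 active = duplicate-mean ratio percent above the mean of iodide-only control wells, which defines zero, plus 5 of their SD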;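 note: higher percent means stronger block of ClC-1 iodide influx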
An asterisk follows results filed as active. Rows were chosen to be rich in hits. Some 1.3% of all compounds tested hit in one or more screens of this group.

How did O=C(/C=C/c1ccccc1Cl)NCc1ccco1 do in these assays?
DAGLB inh: -2.4; ANO1 activ: inactive; MT1-MMP act inh: -2.1; TMEM16A inh: 25*; TMEM16A reconf: inactive; TMEM16A Ca cntr: inactive; Parental YFP cnt: -0.863; ClC-1 inh: -4.0

Results for Cc1ccc(S(=O)(=O)N2[C@H](CC(=O)c3cccc4ccccc34)OC[C@@H]2C)cc1 ?
MT1-MMP act inh: 0.0

How did COCCn1c(C)cc(C(=O)CSc2nc(C)c(C)c(C)n2)c1C do in these assays?
DAGLB inh: -0.4; ANO1 activ: inactive; MT1-MMP act inh: -4.9; TMEM16A inh: inactive

Results for C=CCOc1cccn2c(N(C=O)Cc3ccc(OC)cc3)c(CC)nc12 ?
MT1-MMP act inh: 1.2

What do the screens show for `Cc1cc(/C=N/n2cnnc2)c(C)n1-c1ccc(OCc2ccc(F)cc2)cc1`?
DAGLB inh: 1.5; ANO1 activ: inactive; MT1-MMP act inh: -14.7; TMEM16A inh: 100*; TMEM16A reconf: inactive; TMEM16A Ca cntr: inactive; Parental YFP cnt: -1.07; ClC-1 inh: -18.5

How did CCOC(=O)c1sc(NC(=O)CSc2nc(C)cc(C)n2)c(C#N)c1C do in these assays?
DAGLB inh: 0.5; ANO1 activ: inactive; TMEM16A inh: inactive

What do the screens show for `COc1ccc(C2=NOC(C(=O)NCC(C)C)C2)cc1` (stereo not given)?
DAGLB inh: -1.9; ANO1 activ: inactive; MT1-MMP act inh: -2.0; TMEM16A inh: 100*; TMEM16A reconf: inactive; TMEM16A Ca cntr: inactive; Parental YFP cnt: -0.974; ClC-1 inh: -10.5

Results for COC(=O)c1ccccc1NC(=O)CSc1nc2ccsc2c(=O)n1Cc1ccc(C(=O)O)cc1 ?
DAGLB inh: 4.5; MT1-MMP act inh: 1.7

How did C=CCn1c(SCc2ccc(C(=O)O)cc2)nc2sc(C)c(C)c2c1=O do in these assays?
DAGLB inh: 5.5; ANO1 activ: inactive; MT1-MMP act inh: -4.9; TMEM16A inh: inactive

How did O=C(N[C@@H](Cc1c[nH]c2ccccc12)C(=O)O)c1ccccc1Cl do in these assays?
DAGLB inh: -2.3; ANO1 activ: inactive; MT1-MMP act inh: 1.4; TMEM16A inh: 25*; TMEM16A reconf: inactive; TMEM16A Ca cntr: inactive; Parental YFP cnt: -1.16; ClC-1 inh: 5.0

Results for COc1cc(NC(=O)CCC(=O)N2CCN(S(=O)(=O)c3ccc(C)cc3)CC2)cc(OC)c1 ?
DAGLB inh: -3.0; ANO1 activ: inactive; MT1-MMP act inh: 0.6

What do the screens show for `O=C(c1ccc(Cl)cc1)C1CCCN(Cc2cnn(-c3ccccc3)c2)C1` (stereo not given)?
DAGLB inh: -6.7; ANO1 activ: inactive; MT1-MMP act inh: 1.6; TMEM16A inh: 100*; TMEM16A reconf: 33.0%*; TMEM16A Ca cntr: inactive; Parental YFP cnt: -0.909; ClC-1 inh: -1.5

Results for COc1ccc2[nH]cc(CCNS(=O)(=O)c3ccc(F)cc3)c2c1 ?
DAGLB inh: 0.9; ANO1 activ: inactive; MT1-MMP act inh: 1.4; TMEM16A inh: 25*; TMEM16A reconf: inactive; TMEM16A Ca cntr: inactive; Parental YFP cnt: -1.02; ClC-1 inh: -8.5

How did Cc1occc1C(=O)Nc1ccc(Br)cc1F do in these assays?
DAGLB inh: -0.3; ANO1 activ: inactive; MT1-MMP act inh: -5.0; TMEM16A inh: 100*; TMEM16A reconf: inactive; TMEM16A Ca cntr: inactive; Parental YFP cnt: -0.87; ClC-1 inh: -11.0

What do the screens show for `O=C(COC(=O)CC(c1ccccc1)c1ccccc1)Nc1cccc(F)c1`?
DAGLB inh: -5.9; ANO1 activ: inactive; MT1-MMP act inh: 0.3; TMEM16A inh: inactive

Results for Cc1nc2ccc(C(=O)N(C)Cc3ccco3)cn2c1N(C)CC1CCCCC1 ?
MT1-MMP act inh: -3.8

What do the screens show for `Oc1[nH]c2ccccc2c1N=Nc1ccccc1`?
DAGLB inh: -1.0; ANO1 activ: inactive; MT1-MMP act inh: -1.1; TMEM16A inh: inactive; TMEM16A reconf: inactive; TMEM16A Ca cntr: inactive; Parental YFP cnt: -0.969; ClC-1 inh: 13.5

How did CCCNC(=O)c1cc(C2CCCN(C(=O)c3ccc(NC(C)=O)cc3)C2)on1 (stereo not given) do in these assays?
MT1-MMP act inh: 1.8

What do the screens show for `CCC(Sc1ccc2nnc(-c3ccc(OC)c(OC)c3)n2n1)C(=O)O` (stereo not given)?
DAGLB inh: 2.7; ANO1 activ: inactive; MT1-MMP act inh: 8.0; TMEM16A inh: 100*; TMEM16A reconf: inactive; TMEM16A Ca cntr: inactive; Parental YFP cnt: -0.787; ClC-1 inh: -6.0

How did CN(C)c1ncc(S(=O)(=O)c2ccccc2)c(N)n1 do in these assays?
DAGLB inh: -3.0; ANO1 activ: inactive; MT1-MMP act inh: 2.2; TMEM16A inh: inactive

How did COc1ccc(-c2ccc(-c3nnc(Cc4ccc(OC)c(OC)c4)o3)cc2)cc1 do in these assays?
DAGLB inh: -4.5; ANO1 activ: inactive; MT1-MMP act inh: 1.8; TMEM16A inh: 25*; TMEM16A reconf: inactive; TMEM16A Ca cntr: inactive; Parental YFP cnt: -1.26; ClC-1 inh: -2.5

Results for O=C(NCCOc1nc(N2CCCCC2)nc(N2CCCCC2)n1)Nc1ccccc1 ?
DAGLB inh: -0.4; ANO1 activ: inactive; MT1-MMP act inh: -5.2; TMEM16A inh: inactive

What do the screens show for `Cc1c(C2=CCN(S(=O)(=O)c3ccc(Br)cc3)CC2)c2ccccc2n1C`?
DAGLB inh: -6.9; ANO1 activ: inactive; MT1-MMP act inh: 3.5; TMEM16A inh: inactive

How did CCN(c1ccc(NC(=O)COC(=O)C(C)N=C2NS(=O)(=O)c3ccccc32)cc1)C(C)C (stereo not given) do in these assays?
DAGLB inh: 3.8; ANO1 activ: inactive; MT1-MMP act inh: 3.6

How did CC(OC(=O)c1ccccc1Nc1ccc(SC(F)F)cc1)C(N)=O (stereo not given) do in these assays?
DAGLB inh: 0.0; ANO1 activ: inactive; MT1-MMP act inh: -14.0; TMEM16A inh: 25*; TMEM16A reconf: inactive; TMEM16A Ca cntr: inactive; Parental YFP cnt: -0.897; ClC-1 inh: -9.5
